Source: ChEMBL document CHEMBL2434885, “cis-Dichloroplatinum(II) complexes tethered to dibenzo[c,h][1,6]naphthyridin-6-ones: synthesis and cytotoxicity in human cancer cell lines in vitro” (Eur J Med Chem, 2013)

Columns and labels:
Type in all cases: functional, cell-based
[1] = tested on: HT-29; test: Cytotoxicity against human HT-29 cells after 72 hrs by crystal-violet staining-based spectrophotometric analysis; details: HT-29, 72 h
Summary of the method: (§1)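 Subconfluent, exponentially growing, mycoplasma-free monolayers in RPMI 1640 + 10% FBS, 5% CO2. Cells treated 72 h with 0–500 µM (compounds in physiological serum, or in DMF at ≤3% final). Cells then PBS-washed, ethanol-fixed, stained with 1% crystal violet and eluted in 33% acetic acid, with A570 read. Triplicates, three independent experiments. IC50 taken from concentration–response curves as 50% growth inhibition.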

[2] = tested on: SW480; test: Cytotoxicity against human SW480 cells after 72 hrs by crystal-violet staining-based spectrophotometric analysis; details: SW480, 72 h; summary of the method: as §1
[3] = tested on: HCT-116; test: Cytotoxicity against human HCT116 cells after 72 hrs by crystal-violet staining-based spectrophotometric analysis; details: HCT-116, 72 h; summary of the method: as §1

Row | SMILES | IC50 [1] [µM] | IC50 [2] [µM] | IC50 [3] [µM]
1 | NCCNCCCCCn1c(=O)c2cc([N+](=O)[O-])ccc2c2cnc3cc4c(cc3c21)OCO4 | 47.6 | 50.7 | 25.2
2 | NCCNCCCCn1c(=O)c2cc([N+](=O)[O-])ccc2c2cnc3cc4c(cc3c21)OCO4 | 41.2 | 43.7 | 30.7
3 | NCCNCCCn1c(=O)c2cc([N+](=O)[O-])ccc2c2cnc3cc4c(cc3c21)OCO4 | 22.2 | 30.1 | 12.2
4 | NCCNCCn1c(=O)c2cc([N+](=O)[O-])ccc2c2cnc3cc4c(cc3c21)OCO4 | 43 | 40.7 | 25
5 | NCCNCCCCCCn1c(=O)c2cc([N+](=O)[O-])ccc2c2cnc3cc4c(cc3c21)OCO4 | 30.8 | 24 | 15.4
